# Data reported in ChEMBL document CHEMBL1152813, “Synthesis of puromycin derivatives with backbone-elongated substrates and associated translation inhibitory activities” (Bioorg Med Chem, 2009).
# What was measured:
# [1] = Solubility in water; type: physicochemical; details: buffer
# [2] = system: Escherichia coli; assay: Inhibition of firefly luciferase mRNA translation in Escherichia coli after 1 hr relative to control; type: functional
# Method in brief: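 Reconstituted E. coli translation system translating firefly luciferase mRNA with CCPmn derivatives at 2.5–30 µM (2.5–120 µM for some), 1 h incubation. Luciferase activity (c.p.s.) read by luminescence counter; translation efficiency (%) set against a serial-dilution calibration of control luciferase translated without CCPmns; three independent experiments, standard deviations.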
SMILES,solubility [1],IC50 [2] [µM]
C[C@H](CO)C(=O)N[C@H]1[C@@H](O)[C@H](n2cnc3c(N(C)C)ncnc32)O[C@@H]1COP(=O)(O)O[C@H]1[C@@H](O)[C@H](n2ccc(N)nc2=O)O[C@@H]1COP(=O)(O)O[C@H]1[C@@H](O)[C@H](n2ccc(N)nc2=O)O[C@@H]1CO,Soluble,12
C[C@H](CN)C(=O)N[C@H]1[C@@H](O)[C@H](n2cnc3c(N(C)C)ncnc32)O[C@@H]1COP(=O)(O)O[C@H]1[C@@H](O)[C@H](n2ccc(N)nc2=O)O[C@@H]1COP(=O)(O)O[C@H]1[C@@H](O)[C@H](n2ccc(N)nc2=O)O[C@@H]1CO,Soluble,33
CC(=O)N[C@H]1[C@@H](O)[C@H](n2cnc3c(N(C)C)ncnc32)O[C@@H]1COP(=O)(O)O[C@H]1[C@@H](O)[C@H](n2ccc(N)nc2=O)O[C@@H]1COP(=O)(O)O[C@H]1[C@@H](O)[C@H](n2ccc(N)nc2=O)O[C@@H]1CO,Soluble,66
COc1ccc(C[C@H](N)C(=O)N[C@H]2[C@@H](O)[C@H](n3cnc4c(N(C)C)ncnc43)O[C@@H]2COP(=O)(O)O[C@H]2[C@@H](O)[C@H](n3ccc(N)nc3=O)O[C@@H]2COP(=O)(O)O[C@H]2[C@@H](O)[C@H](n3ccc(N)nc3=O)O[C@@H]2CO)cc1,Soluble,5
CN(C)c1ncnc2c1ncn2[C@@H]1O[C@H](CO)[C@@H](NC(=O)CCO)[C@H]1O,Insoluble,

# Second part, the compound after the results:
solubility [1],IC50 [2] [µM],SMILES
Soluble,,C[C@H](CN)C(=O)N[C@H]1[C@@H](O)[C@H](n2cnc3c(N(C)C)ncnc32)O[C@@H]1COP(=O)(O)O
Soluble,,C[C@H](CO)C(=O)N[C@H]1[C@@H](O)[C@H](n2cnc3c(N(C)C)ncnc32)O[C@@H]1COP(=O)(O)O
Soluble,,CC(=O)N[C@H]1[C@@H](O)[C@H](n2cnc3c(N(C)C)ncnc32)O[C@@H]1COP(=O)(O)O
